In PubChem BioAssay AID602223 (Southern Research Specialized Biocontainment Screening …, 2012):
Records with an inconclusive call do not appear. The source made the active and inactive calls.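 Rule for the calls: active = inhibition of 30% or more at any tested concentration; inactive = the rest, inconclusive results apart.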

target: M1-family alanyl aminopeptidase (Plasmodium falciparum 3D7); test: malaria M1 alanyl aminopeptidase inhibitors – biochemical, QFRET, H-Leu-NHMec substrate, set 2, selectivity assay for PfM17LAP inhibitor project, dose response (AID 602223); conditions: recombinant PfM1AAP, H-Leu-NHMec fluorogenic cleavage
Procedure, shortened: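 System: recombinant protease; also added: 0.1 mM fluorogenic substrate; doses: concentration series from 100 µM down to 0.2 µM; incubation: 90 min, room temperature; detection: fluorescence of liberated NHMec, excitation 370 nm, emission 460 nm; repeats: triplicate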

Question: With `O=C(Cc1ccc(OCc2ccccc2)cc1)NO` as the compound, how does the IC50 read?
Answer: 2.89 µM

Question: Which IC50 does the source give for `O=C(Cc1ccc2c(c1)CCCC2)NO` here?
Answer: 1.41 µM

Question: With `CC(C)COc1ccc(CC(=O)NO)cc1` as the compound, how does the IC50 read?
Answer: 23.2 µM

Question: `COc1ccc(CC(=O)NO)cc1` was tested. Which IC50 did it give?
Answer: 4.58 µM

Question: `COc1ccc(CCCC(=O)NO)cc1` was tested. Which IC50 did it give?
Answer: 95.8 µM

Question: With `CCCCCCCCCC(=O)NO` as the compound, how does the IC50 read?
Answer: 13.3 µM

Question: How did the IC50 turn out when `CCOc1ccc(CC(=O)NO)cc1` was run?
Answer: 7 µM

Question: How did the IC50 turn out when `CCCCc1ccc(CC(=O)NO)cc1` was run?
Answer: 2.57 µM

Question: For `CCCCOc1ccc(CC(=O)NO)cc1`, which IC50 is on record?
Answer: 14 µM

Question: For `O=C(Cc1ccc(Oc2ccccc2)cc1)NO`, which IC50 is on record?
Answer: 5.45 µM

Question: `CCCCOc1ccc(C(=O)NO)cc1` was tested. Which IC50 did it give?
Answer: 99.1 µM

Question: `Cc1ccc(CC(=O)NO)cc1` was tested. Which IC50 did it give?
Answer: 5.77 µM

same assay, conditions: recombinant PfM1AAP, H-Leu-NHMec fluorogenic cleavage; at 100 µM (top of the series)

Question: `CCCCOc1ccc(CNc2c(N(O)Cc3ccccc3)c(=O)c2=O)cc1` was tested. Which inhibition did it give?
Answer: inactive

Question: With `CN(O)C(=O)Cc1ccc(OCc2ccccc2)cc1` as the compound, how does the inhibition read?
Answer: inactive

Question: Which inhibition does the source give for `CCCOc1ccc(CC(=O)OC)cc1` here?
Answer: inactive

Question: Which inhibition does the source give for `CC(C)(C(=O)NO)c1ccccc1` here?
Answer: inactive

Question: Which inhibition does the source give for `COC(=O)Cc1ccc(OCCN(C)C)cc1` here?
Answer: inactive

Question: For `CCCCOc1ccc(CNc2c(N(C)O)c(=O)c2=O)cc1`, which inhibition is on record?
Answer: inactive

Question: How did the inhibition turn out when `CCCCOc1ccc(CC(=O)N(C)O)cc1` was run?
Answer: inactive

Question: For `CCCCOc1ccc(CC(=O)O)cc1`, which inhibition is on record?
Answer: inactive
